Here are results for one compound from PMC4265276 (Journal of Veterinary Pharmacology and Therapeutics, 2014).

Common to all, as to test: Z'-Lyte kinase assay
Common to all, as to format: biochemical
Common to all, as to settings: two replicates

For test [1], the target named is Vascular endothelial growth factor receptor 2 (VEGFR-2/FLK1) (Homo sapiens, UniProt P35968). The method, boiled down:
(§1)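 Outsourced commercial profiling of the test compound against a panel of 38 non-JAK kinases, all screened with Z'-Lyte technology at a single concentration. Assay conditions and data analysis were specific to each kinase and set by the service provider. Every test was run in duplicate, and percent inhibition is reported separately for each replicate.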

The target of test [2] is High affinity nerve growth factor receptor (TRK-A) (Homo sapiens, UniProt P04629). The procedure, abridged: as §1
A further test has as its target p160ROCK protein kinase (Homo sapiens, UniProt Q13464). The method, boiled down:
as §1

Test [3] deals with T1, Aurora-related kinase 1 (ARK1) (Homo sapiens, UniProt O14965).
T1 sequence (O14965 1-403): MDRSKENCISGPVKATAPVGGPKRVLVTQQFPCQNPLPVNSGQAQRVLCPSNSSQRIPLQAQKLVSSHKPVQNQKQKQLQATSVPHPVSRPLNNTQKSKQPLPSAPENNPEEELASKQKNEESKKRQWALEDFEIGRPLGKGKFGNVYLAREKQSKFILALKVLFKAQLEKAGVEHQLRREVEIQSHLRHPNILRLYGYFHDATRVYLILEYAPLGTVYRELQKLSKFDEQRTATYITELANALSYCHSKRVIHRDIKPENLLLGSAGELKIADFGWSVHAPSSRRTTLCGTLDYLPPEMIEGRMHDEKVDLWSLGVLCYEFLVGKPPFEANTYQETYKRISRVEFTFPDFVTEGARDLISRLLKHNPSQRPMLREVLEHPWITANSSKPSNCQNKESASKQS
The method, boiled down:
as §1

Test [4] addresses Mitogen-activated protein kinase kinase kinase kinase 4 (MAP4K4/HGK) (Homo sapiens, UniProt O95819). The procedure, abridged: as §1

Chain of High affinity nerve growth factor receptor (TRK-A) (P04629 33-796): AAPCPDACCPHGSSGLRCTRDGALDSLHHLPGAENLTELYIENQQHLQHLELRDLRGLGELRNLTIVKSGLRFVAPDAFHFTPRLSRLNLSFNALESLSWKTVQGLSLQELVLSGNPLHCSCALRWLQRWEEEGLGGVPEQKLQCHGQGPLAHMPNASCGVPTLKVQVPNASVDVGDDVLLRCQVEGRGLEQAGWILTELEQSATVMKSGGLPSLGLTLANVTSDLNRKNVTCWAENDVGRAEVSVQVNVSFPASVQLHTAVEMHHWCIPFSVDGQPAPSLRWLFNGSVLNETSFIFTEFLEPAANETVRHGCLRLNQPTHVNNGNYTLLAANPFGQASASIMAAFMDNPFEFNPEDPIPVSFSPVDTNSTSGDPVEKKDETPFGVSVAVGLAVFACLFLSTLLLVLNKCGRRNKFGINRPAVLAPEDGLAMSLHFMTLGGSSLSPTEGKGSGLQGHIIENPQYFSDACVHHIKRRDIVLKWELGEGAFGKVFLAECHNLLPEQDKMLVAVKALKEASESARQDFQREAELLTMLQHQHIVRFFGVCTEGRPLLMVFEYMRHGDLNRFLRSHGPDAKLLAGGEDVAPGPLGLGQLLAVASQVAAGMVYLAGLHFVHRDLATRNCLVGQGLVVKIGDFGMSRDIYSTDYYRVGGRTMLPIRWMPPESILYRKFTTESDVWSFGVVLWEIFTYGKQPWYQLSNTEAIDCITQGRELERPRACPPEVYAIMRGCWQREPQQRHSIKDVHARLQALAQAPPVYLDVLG
Chain of p160ROCK protein kinase (Q13464 2-1354): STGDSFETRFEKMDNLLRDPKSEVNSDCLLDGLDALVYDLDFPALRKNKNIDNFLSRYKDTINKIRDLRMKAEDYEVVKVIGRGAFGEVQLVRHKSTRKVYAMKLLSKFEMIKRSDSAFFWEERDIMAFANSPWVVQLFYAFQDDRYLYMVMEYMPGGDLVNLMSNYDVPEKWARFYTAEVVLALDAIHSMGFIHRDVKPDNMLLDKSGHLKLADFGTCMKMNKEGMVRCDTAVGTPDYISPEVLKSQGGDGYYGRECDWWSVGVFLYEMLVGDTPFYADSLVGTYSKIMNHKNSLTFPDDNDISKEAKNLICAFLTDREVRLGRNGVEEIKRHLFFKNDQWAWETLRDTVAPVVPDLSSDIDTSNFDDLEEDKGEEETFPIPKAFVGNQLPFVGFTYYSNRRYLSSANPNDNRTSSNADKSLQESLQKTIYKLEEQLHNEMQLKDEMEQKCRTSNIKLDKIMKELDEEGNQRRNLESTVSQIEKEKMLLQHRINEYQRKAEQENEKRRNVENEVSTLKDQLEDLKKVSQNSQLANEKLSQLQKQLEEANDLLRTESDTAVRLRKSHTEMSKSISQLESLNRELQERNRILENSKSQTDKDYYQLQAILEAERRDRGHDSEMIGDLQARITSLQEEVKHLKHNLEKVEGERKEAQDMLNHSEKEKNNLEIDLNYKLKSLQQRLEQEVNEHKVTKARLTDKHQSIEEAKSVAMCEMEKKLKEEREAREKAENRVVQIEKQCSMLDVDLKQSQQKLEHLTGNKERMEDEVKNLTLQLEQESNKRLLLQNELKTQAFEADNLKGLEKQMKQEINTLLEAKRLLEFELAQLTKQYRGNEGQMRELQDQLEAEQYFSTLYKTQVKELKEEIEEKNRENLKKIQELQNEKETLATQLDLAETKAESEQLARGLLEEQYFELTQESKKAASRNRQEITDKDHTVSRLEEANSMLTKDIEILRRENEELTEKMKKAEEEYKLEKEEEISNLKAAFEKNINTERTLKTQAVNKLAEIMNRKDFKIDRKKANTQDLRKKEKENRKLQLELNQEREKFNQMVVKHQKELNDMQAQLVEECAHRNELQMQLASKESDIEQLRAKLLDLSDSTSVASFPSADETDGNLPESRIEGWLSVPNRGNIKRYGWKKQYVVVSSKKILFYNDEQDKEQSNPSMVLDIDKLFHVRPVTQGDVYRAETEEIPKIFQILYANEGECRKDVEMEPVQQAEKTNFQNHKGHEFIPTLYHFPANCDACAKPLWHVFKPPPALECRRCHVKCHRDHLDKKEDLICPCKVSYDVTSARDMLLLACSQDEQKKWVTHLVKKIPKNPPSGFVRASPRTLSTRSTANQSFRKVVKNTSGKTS
Chain of Vascular endothelial growth factor receptor 2 (VEGFR-2/FLK1) (P35968 20-1356): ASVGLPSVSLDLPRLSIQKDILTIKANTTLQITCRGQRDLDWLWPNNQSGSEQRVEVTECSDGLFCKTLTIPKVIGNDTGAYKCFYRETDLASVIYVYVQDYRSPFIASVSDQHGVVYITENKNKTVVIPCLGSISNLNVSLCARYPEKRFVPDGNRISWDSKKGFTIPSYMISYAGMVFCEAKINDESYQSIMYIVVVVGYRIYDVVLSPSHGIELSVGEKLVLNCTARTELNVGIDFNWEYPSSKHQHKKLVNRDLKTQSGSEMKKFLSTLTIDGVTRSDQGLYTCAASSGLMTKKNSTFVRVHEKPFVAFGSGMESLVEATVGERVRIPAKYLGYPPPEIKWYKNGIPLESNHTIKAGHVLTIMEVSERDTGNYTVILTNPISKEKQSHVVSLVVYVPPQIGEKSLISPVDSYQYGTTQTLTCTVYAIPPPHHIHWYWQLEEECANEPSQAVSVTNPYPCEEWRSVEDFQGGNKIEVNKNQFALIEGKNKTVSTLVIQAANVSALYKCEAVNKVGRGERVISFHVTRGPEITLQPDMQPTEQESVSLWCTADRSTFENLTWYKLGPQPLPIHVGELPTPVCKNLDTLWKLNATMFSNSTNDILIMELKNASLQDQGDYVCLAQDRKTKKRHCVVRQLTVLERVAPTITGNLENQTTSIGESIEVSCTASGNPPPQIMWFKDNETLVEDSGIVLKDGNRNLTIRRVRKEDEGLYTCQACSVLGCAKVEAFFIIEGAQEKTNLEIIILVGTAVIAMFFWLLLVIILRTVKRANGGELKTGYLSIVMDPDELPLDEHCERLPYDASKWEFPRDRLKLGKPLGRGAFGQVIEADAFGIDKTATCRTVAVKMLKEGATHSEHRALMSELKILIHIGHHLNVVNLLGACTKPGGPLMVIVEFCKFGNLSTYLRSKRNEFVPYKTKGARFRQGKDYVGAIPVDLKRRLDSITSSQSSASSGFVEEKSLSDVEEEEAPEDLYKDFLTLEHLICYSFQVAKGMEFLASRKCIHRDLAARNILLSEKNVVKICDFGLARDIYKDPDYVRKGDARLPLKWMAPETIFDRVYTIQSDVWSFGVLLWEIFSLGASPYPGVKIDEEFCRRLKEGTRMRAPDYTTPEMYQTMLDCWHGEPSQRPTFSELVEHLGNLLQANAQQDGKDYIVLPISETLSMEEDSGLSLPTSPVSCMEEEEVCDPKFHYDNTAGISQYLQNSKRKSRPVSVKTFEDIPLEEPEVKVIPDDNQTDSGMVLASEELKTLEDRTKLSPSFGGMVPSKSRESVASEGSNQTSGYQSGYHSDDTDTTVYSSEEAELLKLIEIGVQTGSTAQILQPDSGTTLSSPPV
Chain of Mitogen-activated protein kinase kinase kinase kinase 4 (MAP4K4/HGK) (O95819 2-1239): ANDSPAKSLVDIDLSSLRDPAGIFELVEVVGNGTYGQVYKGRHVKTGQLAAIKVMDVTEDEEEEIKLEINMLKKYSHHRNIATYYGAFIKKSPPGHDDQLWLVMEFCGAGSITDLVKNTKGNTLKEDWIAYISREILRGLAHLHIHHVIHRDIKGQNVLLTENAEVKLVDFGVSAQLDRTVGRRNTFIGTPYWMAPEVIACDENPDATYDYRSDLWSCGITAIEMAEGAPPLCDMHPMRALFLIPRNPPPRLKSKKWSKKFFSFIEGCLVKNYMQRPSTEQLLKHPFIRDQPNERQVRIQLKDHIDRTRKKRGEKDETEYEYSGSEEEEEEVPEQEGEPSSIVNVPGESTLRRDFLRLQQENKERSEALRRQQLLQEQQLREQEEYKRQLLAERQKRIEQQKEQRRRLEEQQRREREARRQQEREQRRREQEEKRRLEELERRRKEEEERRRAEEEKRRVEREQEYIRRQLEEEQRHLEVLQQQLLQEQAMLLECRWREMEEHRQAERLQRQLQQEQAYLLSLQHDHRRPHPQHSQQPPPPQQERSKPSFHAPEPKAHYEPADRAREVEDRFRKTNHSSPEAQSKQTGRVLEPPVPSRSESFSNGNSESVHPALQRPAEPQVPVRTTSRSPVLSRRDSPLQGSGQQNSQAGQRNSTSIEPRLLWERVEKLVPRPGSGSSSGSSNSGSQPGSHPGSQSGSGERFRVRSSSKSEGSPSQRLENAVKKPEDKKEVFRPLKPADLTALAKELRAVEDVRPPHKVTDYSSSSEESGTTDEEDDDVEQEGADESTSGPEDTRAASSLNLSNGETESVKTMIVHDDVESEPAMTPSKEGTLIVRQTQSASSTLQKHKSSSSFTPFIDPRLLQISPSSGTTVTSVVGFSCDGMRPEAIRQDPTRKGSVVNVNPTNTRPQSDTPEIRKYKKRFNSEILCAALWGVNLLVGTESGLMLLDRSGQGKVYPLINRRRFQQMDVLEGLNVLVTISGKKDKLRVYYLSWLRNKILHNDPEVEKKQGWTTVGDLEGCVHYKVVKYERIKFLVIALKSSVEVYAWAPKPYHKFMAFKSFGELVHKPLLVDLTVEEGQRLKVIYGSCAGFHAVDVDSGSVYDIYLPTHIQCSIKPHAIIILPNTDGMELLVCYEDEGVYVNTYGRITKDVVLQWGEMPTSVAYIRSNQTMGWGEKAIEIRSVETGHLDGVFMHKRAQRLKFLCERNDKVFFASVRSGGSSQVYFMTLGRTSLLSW

For `CNS(=O)(=O)C[C@H]1CC[C@H](N(C)c2ncnc3[nH]ccc23)CC1` [oclacitinib], the “Percent inhibition at 1000 nM oclacitinib (1st replicate)” value in test [1] is reported as 41; 37%; in test [2] it was 32; 31%; on p160ROCK protein kinase it was 34; 32%; in test [3], 40; 40%; in test [4] it was 42; 34%.
